These results are taken from the RNAGym collection of RNA variant scans (doi:10.1002/anie.201605470).

B1: Osa-1-4 twister ribozyme (parent)
chain: CCGCCUAACACUGCCAAUGCCGGUCCCAAGCCCGGAUAAAAGUGGAGGGGGCGG

The variants in the data set derive from B1. Put plainly: self-cleavage, relative activity (ratio to wild type); higher = more cleavage; co-transcriptional. The method, boiled down:
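Relative activity is the fraction cleaved divided by that of the wild-type ribozyme. The library came from a DNA template for a 54-nucleotide Oryza sativa twister ribozyme, doped at the 48 positions downstream of the cleavage site with 97 % wild-type base and 1 % of each other base. After 2 h of in vitro transcription at 37 °C with co-transcriptional self-cleavage, the RNA was reverse-transcribed with a template-switching oligonucleotide, amplified by PCR and deep-sequenced, and reads with or without upstream sequence gave the cleavage status.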
As to C33U G49C, the self-cleavage is 0.07. Then C33U G49A, with 0.08; and C33U G49U, with 0.08. Then C33U U37G, with 0.9.

Consider C33U U37A, for which the self-cleavage worked out at 0.87. As to C33U U37C, the self-cleavage was determined as 0.88. To C33G belongs 0.06.

For C33U, the self-cleavage worked out at 0.88.

With C33G G34C, the self-cleavage is 0.05. C33G G34U: the self-cleavage was found to be 0.05. Then C33G G34A, with 0.06.

For C33U C9G, the self-cleavage was found to be 0.3. To C33U C9U belongs 0.39; to C33U C9A, 0.2; to C33U G48C, 0.05. To C33U G48A belongs 0.07. Then C33U G48U, with 0.04; and C33G G49A, with 0.05; and C33G G49U, with 0.02. On to C33G G49C, for which the self-cleavage turned out to be 0.03.

With C33G G44A, the self-cleavage is 0.05. To C33G G44U belongs 0.05; to C33G G44C, 0.05.

On to C33U U12G, for which the self-cleavage is 0.08. To C33U U12A belongs 0.27; to C33U U12C, 0.11. To C33U G54U belongs 0.68; to C33U G54C, 0.61; to C33U G54A, 0.57.

Turning to C33U G13U, the self-cleavage was determined as 0.03. To C33U G13A belongs 0.04.

With C33U G13C, the self-cleavage came to 0.02. For the variant C33G U43G, the self-cleavage was found to be 0.06. Turning to C33G U43C, the self-cleavage came out at 0.03. Then C33G U43A, with 0.06; and C33G G23C, with 0.03.

C33G G23U: the self-cleavage was determined as 0.03. To C33G G23A belongs 0.05. To C33U G42A belongs 0.14; to C33U G42C, 0.08.

For the variant C33U G42U, the self-cleavage came out at 0.07. Then C33U G23C, with 0.04; and C33U G23A, with 0.09; and C33U G23U, with 0.04. Turning to G34A G45A, the self-cleavage turned out to be 0.15.

G34A G45U: the self-cleavage is 0.09. On to G34A G45C, for which the self-cleavage turned out to be 0.06.

For C33U G51U, the self-cleavage was determined as 0.13.

Turning to C33U G51A, the self-cleavage came out at 0.35. To C33U G51C belongs 0.08; to C33U C52G, 0.88. Then C33U C52U, with 0.99. As to C33U C52A, the self-cleavage was determined as 0.84.

As to C33G G51U, the self-cleavage was found to be 0.05. Then C33G G51C, with 0.06; and C33G G51A, with 0.06; and C33U U18C, with 0.63. Then C33U U18G, with 0.48; and C33U U18A, with 0.81; and G34A G47U, with 0.1. To G34A G47A belongs 0.13; to G34A G47C, 0.08.

Turning to C33G C52G, the self-cleavage stood at 0.26. As to C33G C52U, the self-cleavage was 0.05. On to C33G C52A, for which the self-cleavage amounted to 0.08. Then C33G U37G, with 0.08. Then C33G U37A, with 0.08; and C33G U37C, with 0.05; and C33G G54A, with 0.08. Then C33G G54C, with 0.03; and C33G G54U, with 0.1.

Take C33G G47C: the self-cleavage amounted to 0.03. Consider C33G G47U, for which the self-cleavage is 0.02.

On to C33G G47A, for which the self-cleavage amounted to 0.03. Consider C33G G13U, for which the self-cleavage came out at 0.01. Then C33G G13A, with 0.03; and C33G G13C, with 0.01; and C33U U43C, with 0.09. Regarding C33U U43G, the self-cleavage is 0.09. To C33U U43A belongs 0.19; to G34A G42A, 0.11. Then G34A G42U, with 0.05. Then G34A G42C, with 0.08; and C33U G44A, with 0.5; and C33U G44U, with 0.53.

For the variant C33U G44C, the self-cleavage is 0.29.

In the case of C33U U24C, the self-cleavage was 0.06. Then C33U U24G, with 0.03; and C33U U24A, with 0.14. Then C33U G34C, with 0.21. Then C33U G34U, with 0.13. With C33U G34A, the self-cleavage amounted to 0.22. Then C33G U18C, with 0.08.

Take C33G U18G: the self-cleavage came to 0.08. To C33G U18A belongs 0.07; to C33G G50A, 0.06; to C33G G50U, 0.09. Turning to C33G G50C, the self-cleavage is 0.05. Then C33A U43C, with 0.06. As for C33A U43A, the self-cleavage amounted to 0.08. Then C33A U43G, with 0.08. In the case of C33G G42A, the self-cleavage was found to be 0.05.

As to C33G G42U, the self-cleavage turned out to be 0.02.

In the case of C33G G42C, the self-cleavage worked out at 0.05. To C33U G45A belongs 0.08; to C33U G45C, 0.06; to C33U G45U, 0.05. To G34A G35C belongs 0.29; to G34A G35U, 0.8.

For G34A G35A, the self-cleavage worked out at 0.77.

C33U G50C: the self-cleavage turned out to be 0.53. Then C33U G50A, with 0.32.

Regarding C33U G50U, the self-cleavage was 0.88.

In the case of C33U G22C, the self-cleavage stood at 0.45.

For the variant C33U G22A, the self-cleavage was 1.08. Then C33U G22U, with 1.

For C33G C9U, the self-cleavage worked out at 0.04.

Consider C33G C9G, for which the self-cleavage was found to be 0.07. To C33G C9A belongs 0.02; to C33U G19U, 0.06.

Take C33U G19A: the self-cleavage is 0.17. Then C33U G19C, with 0.02; and C33U G47U, with 0.07; and C33U G47C, with 0.07.

In the case of C33U G47A, the self-cleavage is 0.08. C33G G30U: the self-cleavage was 0.02. To C33G G30A belongs 0.02.

As to C33G G30C, the self-cleavage is 0.02. Then C33U G30A, with 0.04. Then C33U G30U, with 0.03; and C33U G30C, with 0.04; and C33U G53C, with 0.07. Turning to C33U G53U, the self-cleavage is 0.13. For C33U G53A, the self-cleavage was found to be 0.35.

Consider C33G G45C, for which the self-cleavage worked out at 0.02. For C33G G45U, the self-cleavage was found to be 0.02. Regarding C33G G45A, the self-cleavage was 0.04. To C33G G53U belongs 0.04; to C33G G53A, 0.08. Then C33G G53C, with 0.03; and C33G G22A, with 0.16. To C33G G22U belongs 0.87; to C33G G22C, 0.62; to C33U G35C, 0.08. As to C33U G35A, the self-cleavage worked out at 0.49. In the case of C33U G35U, the self-cleavage worked out at 0.11. Regarding G34A G48A, the self-cleavage amounted to 0.08. In the case of G34A G48C, the self-cleavage turned out to be 0.08. Then G34A, with 0.86. To C33G U12C belongs 0.03; to C33G U12A, 0.05. Then C33G U12G, with 0.07. Turning to C33G G48A, the self-cleavage was determined as 0.02. To C33G G48U belongs 0.02; to C33G G48C, 0.03; to C33G U24C, 0.04.

With C33G U24G, the self-cleavage came out at 0.01. To C33G U24A belongs 0.04. Turning to C33G G19U, the self-cleavage was determined as 0.03.

Turning to C33G G19A, the self-cleavage came to 0.05. On to C33G G19C, for which the self-cleavage was determined as 0.02. To G34A G44C belongs 0.58; to G34A G44A, 0.69; to G34A G44U, 0.58.

For C33G G35U, the self-cleavage was determined as 0.04. To C33G G35C belongs 0.03. Consider C33G G35A, for which the self-cleavage was 0.05.
